Laboratory results as given in article PMC9868104 (Cell chemical biology, 2022).

Key:
[1] = tested on: STING signaling (STING, pTBK1, pIRF3); assay: STING, pTBK1 and pIRF3 western blot in CT-26 cells; format: cell-based, mouse
Procedure, shortened: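 Lysates were made in HEPES/Triton buffer with TCEP, protease and phosphatase inhibitors and 30 μM pan-PARP inhibitor, normalized by Bradford, and run on SDS-PAGE and nitrocellulose. Blots were probed overnight at 4°C for STING, phospho-TBK1 Ser172 and phospho-IRF3 Ser396 (1:1000 for both phospho antibodies), with tubulin as loading control, and read by HRP chemiluminescence.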

STAT1 and pSTAT1 = assay: STAT1 and pSTAT1; format: cell-based, mouse; conditions: CT-26 cells
Procedure, shortened: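 CT-26 cells at 75% confluency were treated with test compound at 0.01–1 μM for 16 h (dose-response) or at 0.3 μM over 0–24 h (time course); DMXAA (10 μg/ml, 1 h) served as positive control. Lysis buffer contained protease and phosphatase inhibitors plus 30 μM pan-PARP inhibitor. Bradford-normalized lysates were run on SDS-PAGE and nitrocellulose, probed for STAT1 and phospho-STAT1 Tyr701, detected by HRP chemiluminescence, and bands quantified densitometrically.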

[2] = tested on: ISRE luciferase reporter (type I interferon); assay: ISRE luciferase assay in ISRE-Luc CT-26 cells; format: cell-based, mouse; conditions: 18 h, saturating doses
Procedure, shortened: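 ISRE-Luc CT-26 cells were made by lentiviral ISRE-luciferase transduction with 8 μg/mL polybrene and kept under 20 μg/mL puromycin. 1.0 × 10^4 ISRE-Luc or WT CT-26 cells were grown overnight. Test compound was serially diluted in DMSO, then in medium, and added for 18 h. Lysates were read by ONE-Glo luminescence (2 s integration), with the WT CT-26 signal subtracted as background. Curves were four-parameter fits.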

PARP1 [3] = target: T1, PARP1 (Homo sapiens, UniProt P09874); conditions: in words; cited from earlier work
T1 sequence (P09874 whole entry): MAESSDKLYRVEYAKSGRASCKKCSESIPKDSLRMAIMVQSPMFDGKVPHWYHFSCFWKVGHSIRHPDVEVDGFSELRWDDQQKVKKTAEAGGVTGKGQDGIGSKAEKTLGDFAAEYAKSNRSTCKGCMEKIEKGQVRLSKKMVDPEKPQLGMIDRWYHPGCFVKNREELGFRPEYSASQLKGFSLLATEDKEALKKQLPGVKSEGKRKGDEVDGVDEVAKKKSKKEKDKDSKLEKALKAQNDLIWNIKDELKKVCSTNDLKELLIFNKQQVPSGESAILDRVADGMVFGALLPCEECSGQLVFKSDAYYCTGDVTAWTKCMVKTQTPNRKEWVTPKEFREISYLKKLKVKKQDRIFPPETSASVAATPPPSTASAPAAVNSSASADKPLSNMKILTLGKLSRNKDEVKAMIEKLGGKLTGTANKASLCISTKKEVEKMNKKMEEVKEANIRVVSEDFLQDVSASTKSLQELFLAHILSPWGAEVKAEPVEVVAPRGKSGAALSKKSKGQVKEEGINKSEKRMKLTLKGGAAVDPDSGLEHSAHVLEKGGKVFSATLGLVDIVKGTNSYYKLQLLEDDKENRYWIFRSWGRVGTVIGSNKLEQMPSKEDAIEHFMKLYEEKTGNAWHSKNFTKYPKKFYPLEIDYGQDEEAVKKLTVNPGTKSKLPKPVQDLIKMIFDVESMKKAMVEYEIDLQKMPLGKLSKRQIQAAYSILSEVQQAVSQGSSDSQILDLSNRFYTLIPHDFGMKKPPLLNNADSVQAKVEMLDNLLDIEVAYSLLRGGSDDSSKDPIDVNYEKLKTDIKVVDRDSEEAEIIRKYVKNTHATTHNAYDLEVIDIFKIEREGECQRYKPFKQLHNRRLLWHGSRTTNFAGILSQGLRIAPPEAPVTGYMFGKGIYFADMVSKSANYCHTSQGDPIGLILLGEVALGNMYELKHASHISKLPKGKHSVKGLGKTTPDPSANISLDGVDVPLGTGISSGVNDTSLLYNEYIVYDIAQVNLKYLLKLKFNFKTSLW

secreted IFN-β = assay: Interferon-β ELISA, CT-26 cells; format: cell-based, mouse; conditions: 300 nM, 16 h
Procedure, shortened: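 CT-26 cells were grown in RPMI-1640 + 10% FBS in 6-well plates. After 24 h, medium was replaced and cells were treated for 16 h with 300 nM test compound, with or without the covalent STING inhibitor H-151 (500 nM). Harvested medium was assayed for IFN-β with a mouse IFN-β ELISA kit. Statistics: one-way ANOVA.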

PARP12 = target: T2, PARP12 (Homo sapiens, UniProt Q9H0J9); conditions: in words; cited from earlier work
T2 sequence (Q9H0J9 484-698 limits assumed): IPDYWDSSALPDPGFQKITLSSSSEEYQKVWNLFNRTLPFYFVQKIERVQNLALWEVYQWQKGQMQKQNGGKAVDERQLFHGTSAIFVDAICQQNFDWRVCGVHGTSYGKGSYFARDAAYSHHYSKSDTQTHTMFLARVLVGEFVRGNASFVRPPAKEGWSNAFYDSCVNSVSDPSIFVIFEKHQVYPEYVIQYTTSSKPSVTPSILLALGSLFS

[4] = tested on: other PARP family members; assay: PASTA family-wide PARP inhibitor screening, other PARP family members; format: biochemical
PARP7 protein levels = assay: Endogenous PARP7 protein levels in CT-26 cells; format: cell-based, mouse
PARP7 = target: T3, PARP7 (Homo sapiens, UniProt Q7Z3E1); assay: PASTA biochemical PARP screening assay, PARP7; conditions: in words
T3 sequence (Q7Z3E1 1-657): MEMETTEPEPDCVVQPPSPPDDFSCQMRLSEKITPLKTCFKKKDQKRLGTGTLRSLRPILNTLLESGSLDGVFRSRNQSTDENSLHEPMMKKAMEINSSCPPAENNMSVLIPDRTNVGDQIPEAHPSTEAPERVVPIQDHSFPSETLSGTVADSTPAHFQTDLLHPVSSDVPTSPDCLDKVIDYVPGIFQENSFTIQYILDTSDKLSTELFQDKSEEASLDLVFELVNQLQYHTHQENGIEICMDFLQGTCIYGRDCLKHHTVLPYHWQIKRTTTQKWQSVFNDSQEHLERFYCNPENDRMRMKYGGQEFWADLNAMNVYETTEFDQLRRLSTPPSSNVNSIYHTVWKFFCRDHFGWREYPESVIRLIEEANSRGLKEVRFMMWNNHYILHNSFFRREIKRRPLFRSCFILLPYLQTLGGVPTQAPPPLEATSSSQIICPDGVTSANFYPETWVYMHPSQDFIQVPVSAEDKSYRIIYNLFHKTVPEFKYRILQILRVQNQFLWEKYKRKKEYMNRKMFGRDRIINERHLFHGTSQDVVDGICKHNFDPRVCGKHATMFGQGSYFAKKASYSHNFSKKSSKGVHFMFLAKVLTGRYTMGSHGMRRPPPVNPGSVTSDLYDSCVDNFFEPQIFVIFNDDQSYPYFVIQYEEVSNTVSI

PARP1 [5] = target: T1, PARP1; assay: PASTA biochemical PARP screening assay, PARP1; conditions: in words
PARP2 = PARP2 (Homo sapiens, UniProt Q9UGN5); assay: PASTA biochemical PARP screening assay, PARP2; conditions: in words
Sequence of PARP2 (Q9UGN5 whole entry): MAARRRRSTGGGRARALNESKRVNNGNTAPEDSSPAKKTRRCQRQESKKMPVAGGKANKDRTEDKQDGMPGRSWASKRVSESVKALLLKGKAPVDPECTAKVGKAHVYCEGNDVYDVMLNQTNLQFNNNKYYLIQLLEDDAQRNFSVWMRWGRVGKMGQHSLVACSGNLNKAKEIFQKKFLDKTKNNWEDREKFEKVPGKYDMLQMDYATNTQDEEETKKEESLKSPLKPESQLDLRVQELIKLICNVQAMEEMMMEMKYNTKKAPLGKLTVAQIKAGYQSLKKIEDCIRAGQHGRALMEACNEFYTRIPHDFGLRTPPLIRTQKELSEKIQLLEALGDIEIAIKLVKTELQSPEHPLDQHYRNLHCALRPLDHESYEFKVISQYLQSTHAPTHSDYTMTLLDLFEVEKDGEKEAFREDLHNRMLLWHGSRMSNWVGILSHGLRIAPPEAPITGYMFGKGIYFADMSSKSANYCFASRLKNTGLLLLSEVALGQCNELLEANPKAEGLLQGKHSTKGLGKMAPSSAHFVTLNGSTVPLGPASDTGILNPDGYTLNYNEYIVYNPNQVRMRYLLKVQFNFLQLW

[6] = tested on: CYP1A1 mRNA (AHR target gene); assay: CYP1A1 mRNA levels in MEFs; format: cell-based, mouse; conditions: PARP7−/− MEFs, 1 nM TCDD
[7] = increasing concentrations, 16 h

## Cc1ccc2c(=O)c3cccc(CC(=O)O)c3oc2c1C [DMXAA, 5,6-Dimethylxanthenone-4-acetic Acid]
[1]
  STING levels: substantially decreased
  pIRF3: robustly induced
  pTBK1: robustly induced

## C[C@@H](COCCC(=O)N1CCN(c2ncc(C(F)(F)F)cn2)CC1)Nc1cn[nH]c(=O)c1C(F)(F)F [RBN-2397]
STAT1 and pSTAT1; 300 nM
  time of noticeable increase in STAT1: 16 h
  time of noticeable increase in pSTAT1: 4 h
STAT1 and pSTAT1; [7]
  STAT1 and pSTAT1 levels: dose-dependently increased
[2]
  magnitude of ISRE luciferase response compared to KMR-206: ~ 2 fold
PARP1 [3]
  inhibition of PARP1, previous study: double digit nanomolar inhibition
Secreted IFN-β
  levels of secreted IFN-β: to a greater extent than KMR-206
PARP12
  inhibition of PARP12, previous study: double digit nanomolar inhibition
[4]; read-out: IC50 most other PARP family members (does not inhibit up to)
  IC50: > 3000 nM
PARP7 protein levels; 0.3 μM time-course
  time of maximal PARP7 protein levels after addition: ~ 16 h
PARP7 protein levels; [7]
  endogenous PARP7 levels: dramatically increased
PARP7 protein levels; saturating doses
  increase in PARP7 protein abundance compared to KMR-206: 2 fold

## N#Cc1ccc(N2CCN(C(=O)c3cc(Cc4n[nH]c(=O)c5ccccc45)ccc3F)CC2)nc1 [Phthal01]
PARP7
  potency against PARP7: double-digit nanomolar
PARP1 [5]
  potency against PARP1: double-digit nanomolar
PARP2
  potency against PARP2: double-digit nanomolar
[4]; other than PARP1 and PARP2
  fold more potent against PARP7 compared to all other PARP family members: at least 12 fold

## Clc1cc2c(cc1Cl)Oc1cc(Cl)c(Cl)cc1O2 [TCDD, 2,3,7,8-tetrachlorodibenzo-p-dioxin]
[6]
  CYP1A1 mRNA levels, TCDD alone: robust induction of CYP1A1
